Consider two proteins from ChEMBL document CHEMBL1127290, “1-(2,5-Dimethoxy-4-(trifluoromethyl)phenyl)-2-aminopropane: a potent serotonin 5-HT2A/2C agonist” (J Med Chem, 1994).

Common to all, as to format: functional
Substrate in data set [1]: COc1cc(CC(C)N)c(OC)cc1I
Nature of the data set: (§1) The maximum responses of [3H]- inositol monophosphate accumulation in cells expressing the 5-hydroxytryptamine 2A receptor.

Substrate in data set [2]: COc1cc(C(F)(F)F)c(OC)cc1CCN
The description is as §1.

Substrate in data set [3]: COc1cc(C(F)(F)F)c(OC)cc1CC(C)N
The data set is described as §1.

Substrate in data set [4]: COc1cc(CC(C)N)c(OC)cc1I
Nature of the data set: (§2) The maximum responses of [3H]- inositol monophosphate accumulation in cells expressing the 5-hydroxytryptamine 2C receptor. The gist of the method: (§3)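 A9 cells expressing cloned 5-HT2C receptor, labelled 18 h with 1 μCi/mL [3H]inositol in inositol-free DMEM with dialysed serum. Compounds given 60 min with 10 mM LiCl in Krebs bicarbonate buffer, then [3H]inositol monophosphate accumulation measured. Expressed as % of the 5-HT (10^-5 M) maximum minus control. Vmax by nonlinear regression. Triplicates in three experiments, mean ± SE.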

Substrate in data set [5]: COc1cc(C(F)(F)F)c(OC)cc1CCN
The data set is described as §2. In outline:
as §3

Substrate in data set [6]: COc1cc(C(F)(F)F)c(OC)cc1CC(C)N
The description is as §2. The gist of the method: as §3

B1: 5-hydroxytryptamine receptor 2A (Mus musculus), P35363 (protein)
chain: MEILCEDNISLSSIPNSLMQLGDDSRLYPNDFNSRDANTSEASNWTIDAENRTNLSCEGYLPPTCLSILHLQEKNWSALLTTVVIILTIAGNILVIMAVSLEKKLQNATNYFLMSLAIADMLLGFLVMPVSMLTILYGYRWPLPSKLCAVWIYLDVLFSTASIMHLCAISLDRYVAIQNPIHHSRFNSRTKAFLKIIAVWTISVGISMPIPVFGLQDDSKVFKEGSCLLADDNFVLIGSFVAFFIPLTIMVITYFLTIKSLQKEATLCVSDLSTRAKLSSFSFLPQSSLSSEKLFQRSIHREPGSYAGRRTMQSISNEQKACKVLGIVFFLFVVMWCPFFITNIMAVICKESCNENVIGALLNVFVWIGYLSSAVNPLVYTLFNKTYRSAFSRYIQCQYKENRKPLQLILVNTIPTLAYKSSQLQVGQKKNSQEDAEPTANDCSMVTLGNQHSEEMCTDNIETVNEKVSCV
As for B1, the Vmax in data set [1] came out at 94; in data set [2], 58; in data set [3], 91.

B2: 5-hydroxytryptamine receptor 2C (Mus musculus), P34968 (protein)
chain: MVNLGTAVRSLLVHLIGLLVWQFDISISPVAAIVTDTFNSSDGGRLFQFPDGVQNWPALSIVVIIIMTIGGNILVIMAVSMEKKLHNATNYFLMSLAIADMLVGLLVMPLSLLAILYDYVWPLPRYLCPVWISLDVLFSTASIMHLCAISLDRYVAIRNPIEHSRFNSRTKAIMKIAIVWAISIGVSVPIPVIGLRDESKVFVNNTTCVLNDPNFVLIGSFVAFFIPLTIMVITYFLTIYVLRRQTLMLLRGHTEEELRNISLNFLKCCCKKGDEEENAPNPNPDQKPRRKKKEKRPRGTMQAINNEKKASKVLGIVFFVFLIMWCPFFITNILSVLCGKACNQKLMEKLLNVFVWIGYVCSGINPLVYTLFNKIYRRAFSKYLRCDYKPDKKPPVRQIPRVAATALSGRELNVNIYRHTNERVVRKANDTEPGIEMQVENLELPVNPSNVVSERISSV
For B2, the values for the Vmax in data set [4], in data set [5] and in data set [6] were 82, 80 and 82, respectively.
